Laboratory results as given in ChEMBL document CHEMBL1138626, “Synthesis and biological evaluation of reversible inhibitors of IdeS, a bacterial cysteine protease and virulence determinant” (Bioorg Med Chem, 2009).
Activity calls are given as the source filed them. The calls are words filed in the database; no cut-off is given here.

Tested on: Streptococcus pyogenes
Assay: Inhibition of Streptococcus pyogenes IdeS assessed as blockade of enzyme-mediated degradation of human polyclonal immunoglobulin G by SDS-PAGE method
How it was run: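 IdeS expressed in E. coli and purified, diluted in PBS pH 7.4 (1 mg/mL), preincubated 30 min at room temperature in the dark with compound in DMSO (10 mg/mL stock, 100× excess). Human polyclonal IgG (1 mg/mL in PBS) then added, 1 h at 37 °C. Samples boiled in reducing SDS sample buffer (4% SDS, 5% 2-mercaptoethanol), cleavage read on 4–20% SDS–PAGE.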

SMILES	Activity
Cc1ccc(S(=O)(=O)N[C@@H](CCCCN)C(=O)CCl)cc1	Active
Cc1ccc(S(=O)(=O)N[C@H](CC=O)Cc2ccccc2)cc1	Active
CCCC[C@@H](COS(=O)(=O)c1ccc(C)cc1)NS(=O)(=O)c1ccc(C)cc1	inactive
Cc1ccc(S(=O)(=O)N[C@H](COS(=O)(=O)c2ccc(C)cc2)C(C)C)cc1	inactive
Cc1ccc(S(=O)(=O)N2C[C@@H]2C(C)C)cc1 (stereo partly drawn)	inactive
Cc1ccc(S(=O)(=O)NC(CC=O)C(C)C)cc1 (single isomer, unassigned)	Active
Cc1ccc(S(=O)(=O)N[C@H](COS(=O)(=O)c2ccc(C)cc2)Cc2ccccc2)cc1	inactive
CCCC[C@@H](CC#N)NS(=O)(=O)c1ccc(C)cc1	Active
Cc1ccc(S(=O)(=O)N[C@H](CO)CCCCNC(=O)OC(C)(C)C)cc1	inactive
Cc1ccc(S(=O)(=O)N[C@H](CO)CCCCN)cc1	inactive
Cc1ccc(S(=O)(=O)N[C@@H](CCCCNC(=O)OC(C)(C)C)CN=[N+]=[N-])cc1	inactive
Cc1ccc(S(=O)(=O)N[C@@H](Cc2ccccc2)C(=O)CCl)cc1	Active
CCCC[C@@H](CN=[N+]=[N-])NS(=O)(=O)c1ccc(C)cc1	Active
Cc1ccc(S(=O)(=O)N[C@H](CN=[N+]=[N-])Cc2ccccc2)cc1	Active
Cc1ccc(S(=O)(=O)N[C@H](CO)Cc2ccccc2)cc1	inactive
Cc1ccc(S(=O)(=O)N[C@@H](CCCCNC(=O)OC(C)(C)C)COS(=O)(=O)c2ccc(C)cc2)cc1	inactive
Cc1ccc(S(=O)(=O)N[C@H](CO)C(C)C)cc1	inactive
Cc1ccc(S(=O)(=O)N[C@H](CN=[N+]=[N-])C(C)C)cc1	Active
CCCC[C@@H](CC=O)NS(=O)(=O)c1ccc(C)cc1	Active
CCCC[C@@H](CO)NS(=O)(=O)c1ccc(C)cc1	inactive
Cc1ccc(S(=O)(=O)N[C@H](CC=O)CCCCNC(=O)OC(C)(C)C)cc1	Active
Cc1ccc(S(=O)(=O)N[C@@H](CCCCN)CN=[N+]=[N-])cc1	inactive
CCCC[C@H]1CN1S(=O)(=O)c1ccc(C)cc1 (stereo partly drawn)	inactive
